# Hits are enriched below; roughly 2.8% of the tested compounds scored in any of these assays.
# PAFAH1B2 FP inh = inhibitors of human PAFAH1B2. P68402. recombinant PAFAH1B2, FP-rhodamine activity probe, fluorescence polarization. inhibition, % at 3.39 µM. 340,000 compounds, 1.2% hits;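 active means inhibition above the mean of all tested compounds plus 3 SD, cut at about 24% in these data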;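 further: 0% = enzyme with DMSO and 100% = wells lacking PAFAH1B2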
# PAFAH1B3 FP inh = PAFAH1B3 (human) inhibition; Q15102; recombinant PAFAH1B3, FP-rhodamine probe, fluorescence polarization; inhibition, % at 3.39 µM; 340,000 compounds, 0.28% hits; AID 492972;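 active means inhibition above the screen-wide average of all tested compounds plus 3 SD, cut at about 25% in these data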;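 further: 0% = enzyme with DMSO only and 100% = wells lacking PAFAH1B3 protein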
# ABHD4 inh = ABHD4 (mouse) inhibition, primary FP screen | purified mABHD4, FP-Rh probe fluorescence polarization | Q8VD66 | 370,000 compounds, 0.54% hits | inhibition, % at 8.92 µM | AID 720543;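 active means inhibition exceeding the mean over every tested compound plus 3 SD, cut at about 30% in these data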;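 further: 0% = plate median of compound wells and 100% = S159A mutant with DMSO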
#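 Assay system: mouse ABHD4 enzyme, wild type / Also added: fluorescent activity-based probe FP-Rh / Doses: single nominal dose of 8.92 µM, 0.89% DMSO final / Timing: 45 min compound pre-incubation plus 60 min probe step, 25 °C / Signal: FP readout, ex 525 nm / em 598 nm / Control set: S159A mutant/DMSO as 100%, compound-well median as 0%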
# HTRA1 inhibitor = blocks human HTRA1 serine peptidase; Q92743; recombinant HTRA1, FP-rhodamine activity-based probe, fluorescence polarization; inhibition, % at 5.96 µM; 340,000 compounds, 0.5% hits; in the data active means inhibition above about 36%;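 further: 0% = enzyme with DMSO and 100% = wells lacking enzyme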
# Target sequence (Q92743 whole entry, looked up): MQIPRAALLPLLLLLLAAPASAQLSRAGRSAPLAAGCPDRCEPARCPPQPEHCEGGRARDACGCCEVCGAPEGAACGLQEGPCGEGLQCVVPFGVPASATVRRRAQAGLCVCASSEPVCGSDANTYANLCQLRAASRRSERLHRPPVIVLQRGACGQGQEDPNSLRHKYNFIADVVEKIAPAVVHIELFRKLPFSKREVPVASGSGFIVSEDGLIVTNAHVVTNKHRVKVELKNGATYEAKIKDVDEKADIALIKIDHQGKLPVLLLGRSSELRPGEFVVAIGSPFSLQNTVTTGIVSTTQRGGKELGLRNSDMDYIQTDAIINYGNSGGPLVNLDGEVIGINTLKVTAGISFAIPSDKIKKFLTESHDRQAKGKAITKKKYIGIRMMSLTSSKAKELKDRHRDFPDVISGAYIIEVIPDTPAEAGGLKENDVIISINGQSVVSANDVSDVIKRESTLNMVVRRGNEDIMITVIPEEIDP
# PAFAH2 inh = PAFAH2 (human) inhibition. Q99487. recombinant PAFAH2, FP-rhodamine activity probe, fluorescence polarization. inhibition, % at 3.39 µM. 340,000 compounds, 0.99% hits;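 active means inhibition above the mean over all tested compounds plus 3 SD, cut at about 30% in these data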;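 further: inhibitors block probe labeling of enzyme so polarization drops; 0% = enzyme with DMSO and 100% = wells lacking PAFAH2 protein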
# pPAFAH inh = pPAFAH (human) enzyme inhibition. recombinant pPAFAH, FP-rhodamine probe fluorescence polarization. inhibition, % at 3.39 µM. 330,000 compounds, 1.5% hits;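 active means inhibition above the mean inhibition across the screen plus 3 SD, cut at about 25% in these data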;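 further: inhibitors block binding of the rhodamine activity-based probe so polarization drops; 0% = enzyme with DMSO and 100% = wells lacking pPAFAH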
# PAFAH2 FP conf = PAFAH2 (human) inhibition, confirmed; 2,300 compounds, 65% hits; inhibition, % at 3.39 µM; shares compounds with PAFAH2 inh; AID 493030; recombinant PAFAH2, FP-rhodamine activity probe, fluorescence polarization;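 active means mean inhibition over three repeats above a set limit taken from the earlier primary screen, cut at about 30% in these data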;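 further: inhibitor blocks binding of rhodamine activity probe so polarization falls; 0% = enzyme with DMSO and 100% = wells lacking PAFAH2 protein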
# * hit, by the source's call; · = no result given.
SMILES,PAFAH1B2 FP inh,PAFAH1B3 FP inh,ABHD4 inh,HTRA1 inhibitor,PAFAH2 inh,pPAFAH inh,PAFAH2 FP conf
CCOC(=O)C1C(=O)N(C(=O)c2ccc(OC)cc2)CC1c1ccccc1 (stereo unspecified),1,11,2,1,95*,18,75*
O=C(COC(=O)C1CC1)NCc1ccc(Cl)cc1Cl,5,4,-4,-13,64*,5,46*
CC(=O)c1cccc(NC(=O)COC(=O)C2=COCCO2)c1,1,2,2,2,44*,2,38*
O=C(NC1=NC2(C=C3CCCCC3n3c(=O)n(-c4ccccc4)c(=O)n32)CN1CC1CC1)c1ccccc1 (stereo unspecified),·,·,-3,·,·,·,·
N/C(=N\OC(=O)c1ccc2c(c1)OCO2)c1ccc(Cl)cc1,-4,9,7,4,33*,3,30*
O=C(CN1CCc2onc(-c3ccc(-n4cc(-c5ccccc5)nn4)cc3)c2C1=O)N1CCOCC1,·,·,5,·,·,·,·
C[C@@H](CN1CCC[C@H]1CN1C(N)=NC[C@@H]1Cc1ccccc1)N1C[C@@H](Cc2ccccc2)N(CCc2ccc(Cl)c(Cl)c2)C1=N,5,0,·,20,4,-2,·
COCCCNC(=O)Cc1c(C)c2c(cc(C)c3c(C(C)(C)C)coc32)oc1=O,9,6,1,-17,33*,12,20
Cc1cc(NC(=O)COC(=O)CC2CCCC2)c([N+](=O)[O-])cc1C,4,5,0,0,56*,22,21
COc1ccc(-c2cc3cc(C(=O)O)ccn3c2C(=O)c2ccccc2)cc1,13,2,-16,-18,4,10,·
CC(C)COc1ccc(C(=O)OCC(=O)NCc2cccs2)cc1,4,9,-4,-7,41*,13,37*
C#CCOCCOCCOCCNc1nc(N2CCN(C(=O)[C@H](CCCCN)n3cc([C@@H](N)CC(C)C)nn3)CC2)nc(N2CCN(C(=O)[C@H](Cc3cc4ccccc4[nH]3)n3cc([C@@H](N)CC(C)C)nn3)CC2)n1,·,·,5,·,·,·,·
CCOC(=O)[C@]12CCCCC/C=C\1N(CCc1ccc(Cl)cc1)C(=O)[C@H]2CC(=O)N1CCSCC1,·,·,-4,·,·,·,·
CCOc1ncccc1C(=O)OCC(=O)Nc1cc(S(=O)(=O)N2CCOCC2)ccc1C,-3,0,3,1,42*,8,39*
COC(=O)[C@]12C[C@H](CC(=O)NCCC(C)C)C(=O)N(Cc3ccccc3)C1=C[C@H](COCc1ccccc1)O[C@@H]2C,·,·,3,·,·,·,·
Cc1nn(-c2ccccc2)c(C)c1NC(=O)COC(=O)c1ccc(NC(=O)CC#N)cc1,-5,-2,-38,-16,33*,17,24
O=C(COC(=O)/C=C/c1cccc(Cl)c1)Nc1ccc(N2CCOCC2)cc1,7,14,-2,1,3,6,·
Cc1noc(C)c1COc1ccc(C(=O)OCC(=O)NC2CCCCC2C)cc1 (stereo unspecified),4,1,10,-7,77*,15,82*
CCc1ccc(OCC(=O)NC(=S)Nc2ccc(C)cc2C)c(Br)c1,-3,8,8,-1,30*,0,-3
O=C(COC(=O)/C=C/c1ccc(F)cc1)Nc1cccc(S(=O)(=O)N2CCCC2)c1,-1,0,-18,-25,53*,1,44*
COc1ccc(-c2noc(CSc3nnc(CCc4ccccc4)n3-c3ccccc3)n2)cc1OC,-5,-2,-16,-40,-2,6,·
O=C(COC(=O)c1ccc(O)cc1)Nc1cc(C(F)(F)F)ccc1Cl,13,5,-26,-14,55*,12,40*
S=C(Nc1ccccc1Br)OCCN1CCCC12CCC(c1ccccc1)CC2 (stereo unspecified),·,·,5,·,·,·,·
O=C(CSc1ccccc1)NC1CCCCN(Cc2ccc(Cl)cc2)C1=O (stereo unspecified),·,·,0,·,·,·,·
Nc1nnc(CC(=O)N/N=C/c2ccc(-c3ccccc3Cl)o2)s1,-1,-1,12,-1,30*,17,23
SMILES,PAFAH1B2 FP inh,PAFAH1B3 FP inh,ABHD4 inh,HTRA1 inhibitor,PAFAH2 inh,pPAFAH inh,PAFAH2 FP conf
CC(NC(=O)COC(=O)c1ccc2c(c1)OCCO2)c1ccccc1 (stereo unspecified),4,4,3,5,63*,12,61*
COc1ccc(C(=O)Nc2nc3ccccc3[nH]2)cc1,0,9,-6,7,-6,2,·
COC(=O)C1(C#N)C(c2ccccc2)C1(C(=O)OC)C(=O)OC (stereo unspecified),4,-4,2,2,-3,-3,·
O=C(Nc1nncs1)c1cccc(S(=O)(=O)N2CCCC2)c1,3,15,10,-6,4,5,·
Cc1cccc(C(=O)O/N=C(\N)Cc2ccc([N+](=O)[O-])cc2)c1,0,5,-3,-20,37*,15,30
C=CCNC(=S)N(C)[C@H]1C[C@H]2c3[nH]c4cccc(-c5cccc(F)c5)c4c3CCN2C(=O)[C@H]1[C@H](C)O,·,·,-4,·,·,·,·
O=[N+]([O-])c1ccc(C=Nc2cccc3ccccc23)s1,9,15,·,23,66*,7,8
CN1C(=O)c2cc(NC(=O)Nc3ccccc3F)ccc2OC[C@H]2O[C@@H](CC(=O)NCc3ccc(-c4ccccc4)cc3)CC[C@@H]21,·,·,-4,·,·,·,·
O=C(COC(=O)C1=COCCO1)NC1CCCCCCC1,3,9,3,-1,76*,2,74*
CC1CCN(C(=O)COC(=O)c2ccc(N3CCCC3=O)cc2)CC1,7,10,1,2,37*,2,30*
COC/C=C/C1=CC2=CC(=O)C(C)(OC(=O)c3cnc4ccccc4n3)C(=O)C2=CN1c1ccccc1 (stereo unspecified),·,·,22,·,·,15,·
COc1cc(C(=O)OCC(=O)Nc2ccc(C(C)=O)cc2)ccc1OCC(=O)N1CCOCC1,7,6,9,1,61*,1,58*
CC(=O)Oc1ccccc1/C=C/c1nc2ccccc2c(=O)o1,4,5,-11,9,86*,2,70*
COc1cccc(OCC(=O)NCC2CCCO2)c1 (stereo unspecified),7,12,-1,2,4,3,·
COc1ccc(-n2c(SCC(=O)Nc3ccc(S(=O)(=O)Nc4nccs4)cc3)nnc2-c2ccco2)cc1,·,·,-11,·,·,·,·
CC(C)c1ccc(C(C)NC(=O)C2CCCC2)cc1 (stereo unspecified),4,12,3,-7,4,3,·
CC(=O)N(c1ccccc1)C1CCCC1,13,4,4,1,-1,-1,·
CCCCCCC(=O)Nc1c(O)c2ccccc2[nH]c1=O,10,11,3,2,42*,2,22
CN(C)S(=O)(=O)c1cccc(NC(=O)COC(=O)/C=C/c2ccc3c(c2)OCO3)c1,-1,2,-1,-14,74*,6,62*
C#C[C@]1(O)CC[C@H]2[C@@H]3CCc4cc(OC5CCCC5)ccc4[C@H]3CC[C@@]21C,1,-4,-11,-23,53*,-1,51*
COc1ccc(S(=O)(=O)Nc2cccc(Cl)c2)cc1OC,5,7,-3,-8,4,10,·
Cc1ccc(O)c(CP(=O)(c2ccccc2)c2ccccc2)c1,-2,-3,-2,-3,-1,10,·
COC(=O)[C@]12C[C@H](CC(=O)NCCC(C)C)C(=O)N(Cc3ccc(Cl)cc3Cl)C1=C[C@H](C(C)(C)C)O[C@@H]2C,·,·,-9,·,·,·,·
